Activity calls are given as the source filed them. The calls are words filed in the database; no cut-off is given here.
Experiments:
[1] = target: T1, Muscarinic acetylcholine receptor M4 (Homo sapiens) (UniProt P08173); assay: Positive allosteric modulation activity at human M4 receptor expressed in CHO cells co-expressing Gqi5 protein assessed as potentiation of EC20 acetyl choline-induced response by calcium mobilization assay relative to acetylcholine; assay type: functional, cell-based
T1 sequence (whole entry): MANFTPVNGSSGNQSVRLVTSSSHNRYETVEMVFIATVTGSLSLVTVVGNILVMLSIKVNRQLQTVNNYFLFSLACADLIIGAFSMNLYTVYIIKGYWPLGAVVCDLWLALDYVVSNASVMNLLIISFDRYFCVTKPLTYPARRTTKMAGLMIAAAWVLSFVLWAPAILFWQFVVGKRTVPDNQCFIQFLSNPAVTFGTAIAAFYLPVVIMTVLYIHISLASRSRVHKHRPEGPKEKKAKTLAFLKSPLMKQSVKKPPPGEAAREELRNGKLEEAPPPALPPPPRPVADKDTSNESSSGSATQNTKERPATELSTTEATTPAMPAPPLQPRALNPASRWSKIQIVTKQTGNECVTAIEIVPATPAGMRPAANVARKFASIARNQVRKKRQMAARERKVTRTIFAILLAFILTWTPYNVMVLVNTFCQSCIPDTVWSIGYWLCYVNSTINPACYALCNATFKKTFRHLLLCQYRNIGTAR
In short: (§1)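 Calcium mobilization in CHO cells stably co-expressing human or rat M4 with the chimeric Gqi5 protein. Test compound given with a fixed EC20 concentration of acetylcholine. Potency reported as EC50; efficacy as % of the acetylcholine maximum. Means of three independent experiments, each in triplicate.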

[2] = Fraction unbound in human plasma; assay type: ADME, cell-free
In short: (§2)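 Plasma protein binding, reported as fraction unbound in rat and human plasma. Single experiment (n=1) run in triplicate.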

[3] = Intrinsic clearance in rat microsomes; assay type: ADME, Microsome
In short: (§3)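 Hepatic microsomal intrinsic clearance, from which predicted hepatic clearance was derived. Single experiment (n=1) run in triplicate.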

[4] = target: T2, Muscarinic acetylcholine receptor M4 (Rattus norvegicus, UniProt P08485); assay: Positive allosteric modulation activity at rat M4 receptor expressed in CHO cells co-expressing Gqi5 protein assessed as potentiation of EC20 acetyl choline-induced response by calcium mobilization assay; assay type: functional, cell-based; in short: as §1
T2 sequence (P08485 whole entry): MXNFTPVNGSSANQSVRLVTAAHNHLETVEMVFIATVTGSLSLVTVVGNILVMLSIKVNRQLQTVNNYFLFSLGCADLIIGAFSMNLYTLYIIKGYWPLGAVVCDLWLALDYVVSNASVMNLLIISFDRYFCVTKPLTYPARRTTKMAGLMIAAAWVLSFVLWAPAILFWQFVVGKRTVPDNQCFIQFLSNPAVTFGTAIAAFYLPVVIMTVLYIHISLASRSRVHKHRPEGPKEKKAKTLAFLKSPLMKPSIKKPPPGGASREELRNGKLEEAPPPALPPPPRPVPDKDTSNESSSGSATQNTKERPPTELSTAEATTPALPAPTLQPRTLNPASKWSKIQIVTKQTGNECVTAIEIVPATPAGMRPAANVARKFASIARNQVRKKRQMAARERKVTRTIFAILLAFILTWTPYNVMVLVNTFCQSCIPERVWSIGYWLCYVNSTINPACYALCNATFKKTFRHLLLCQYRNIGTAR

[5] = Fraction unbound in rat plasma; assay type: ADME, cell-free; in short: as §2
[6] = target: T3, Muscarinic acetylcholine receptor M4 (Rattus norvegicus) (UniProt P08485); assay: Positive allosteric modulation activity at rat M4 receptor expressed in CHO cells co-expressing Gqi5 protein assessed as potentiation of EC20 acetyl choline-induced response by calcium mobilization assay relative to acetylcholine; assay type: functional, cell-based; in short: as §1
T3 sequence (whole entry): T2 sequence (P08485 whole entry)

[7] = target: T4, Muscarinic acetylcholine receptor M5 (Homo sapiens) (UniProt P08912); assay: Positive allosteric modulation activity at human M5 receptor
T4 sequence (whole entry): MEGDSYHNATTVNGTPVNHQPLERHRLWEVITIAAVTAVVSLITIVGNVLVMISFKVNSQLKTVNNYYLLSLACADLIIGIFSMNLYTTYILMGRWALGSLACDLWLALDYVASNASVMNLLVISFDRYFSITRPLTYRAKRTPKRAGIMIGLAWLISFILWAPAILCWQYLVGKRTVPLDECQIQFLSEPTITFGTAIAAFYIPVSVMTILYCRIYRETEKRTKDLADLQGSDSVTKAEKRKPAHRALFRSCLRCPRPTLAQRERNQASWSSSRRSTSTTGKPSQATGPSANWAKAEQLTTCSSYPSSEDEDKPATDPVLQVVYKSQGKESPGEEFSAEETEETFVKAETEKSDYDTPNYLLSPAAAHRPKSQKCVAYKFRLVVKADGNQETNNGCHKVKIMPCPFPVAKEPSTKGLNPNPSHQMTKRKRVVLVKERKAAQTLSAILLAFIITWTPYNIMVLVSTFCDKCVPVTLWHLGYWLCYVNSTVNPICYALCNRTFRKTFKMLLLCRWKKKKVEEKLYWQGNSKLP

[8] = Intrinsic clearance in human microsomes; assay type: ADME, Microsome; in short: as §3
[9] = target: T5, Muscarinic acetylcholine receptor M4 (Homo sapiens, UniProt P08173); assay: Positive allosteric modulation activity at human M4 receptor expressed in CHO cells co-expressing Gqi5 protein assessed as potentiation of EC20 acetyl choline-induced response by calcium mobilization assay; assay type: functional, cell-based; in short: as §1
T5 sequence (P08173 whole entry): T1 sequence (whole entry)

[10] = Drug level in cryopreserved rat hepatocytes treated with (3-amino-4,6-dimethylthieno[2,3-b]pyridin-2-yl)(pyridin-4-yl)methanone assessed as compound formation; assay type: ADME, cell-based, Hepatocyte
[11] = Drug level in cryopreserved human hepatocytes treated with (3-amino-4,6-dimethylthieno[2,3-b]pyridin-2-yl)(pyridin-4-yl)methanone assessed as compound formation; assay type: ADME, cell-based, Hepatocyte
[12] = Drug metabolism in cryopreserved human hepatocytes assessed as secondary alcohol 18 formation; assay type: ADME, cell-based, Hepatocyte
[13] = Drug metabolism in cryopreserved rat hepatocytes assessed as secondary alcohol 18 formation; assay type: ADME, cell-based, Hepatocyte
[14] = Selectivity ratio of EC50 for rat M4 receptor expressed in CHO cells co-expressing Gqi5 protein to EC50 for human M4 receptor expressed in CHO cells co-expressing Gqi5 protein; assay type: cell-based
[15] = Ratio of drug level in Sprague-Dawley rat brain to plasma at 0.2 to 0.25 mg/kg, iv administered as cassette dose measured 0.25 hrs post dose; assay type: ADME, organism-based; conditions: brain and plasma
In short: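 Male Sprague-Dawley rats (n=1) received an IV cassette dose of 0.20-0.25 mg/kg. Brain and plasma sampled 0.25 hr post-administration. Total brain:plasma partition coefficient (Kp) measured; unbound coefficient (Kp,uu) calculated.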

[16] = target: T6, Cytochrome P450 1A2 (Homo sapiens, UniProt P05177); assay: Inhibition of CYP1A2 (unknown origin); assay type: ADME
T6 sequence (P05177 whole entry): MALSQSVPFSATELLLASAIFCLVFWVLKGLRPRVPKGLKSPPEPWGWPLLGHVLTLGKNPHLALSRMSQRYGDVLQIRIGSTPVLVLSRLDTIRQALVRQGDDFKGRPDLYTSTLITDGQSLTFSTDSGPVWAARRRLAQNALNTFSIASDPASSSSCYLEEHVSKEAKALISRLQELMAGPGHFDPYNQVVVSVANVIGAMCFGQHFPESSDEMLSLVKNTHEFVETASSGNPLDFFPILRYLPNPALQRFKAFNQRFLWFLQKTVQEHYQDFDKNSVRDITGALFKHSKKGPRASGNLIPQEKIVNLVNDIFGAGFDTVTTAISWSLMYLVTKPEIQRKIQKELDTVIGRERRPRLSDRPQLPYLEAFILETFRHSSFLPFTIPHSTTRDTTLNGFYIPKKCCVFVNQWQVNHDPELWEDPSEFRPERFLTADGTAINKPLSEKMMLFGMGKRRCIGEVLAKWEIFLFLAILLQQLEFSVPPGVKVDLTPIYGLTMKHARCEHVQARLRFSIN

[17] = test system: Cytochrome P450; assay: Inhibition of Cytochrome P450 (unknown origin); assay type: ADME, protein assay; conditions: human

| %max [1] | fraction unbound [2] | CLint scaled [3] | EC50 ([4]; read-out: EC50) | EC50 ([4]; read-out: pEC50 (converted)) | fraction unbound [5] | %max [6] | Activity [7] | CLint scaled [8] | EC50 ([9]; read-out: EC50) | EC50 ([9]; read-out: pEC50 (converted)) | Drug metabolism [10] | Drug metabolism [11] | Drug metabolism [12] | Drug metabolism [13] | Kp at 0.25 h [15] | inhibition (INH) [16] | inhibition (INH) [17] | Structure (SMILES) | Ratio EC50 [14] |
| --- | --- | --- | --- | --- | --- | --- | --- | --- | --- | --- | --- | --- | --- | --- | --- | --- | --- | --- | --- |
| 76 to 76.8% | 0.007 | 2070 mL/min/kg | 76 to 145 nM | 145 nM | 0.008 | 71 to 80.5% | inactive | 429 mL/min/kg | 120 to 138 nM | 138 nM | – | – | – | – | – | – | – | Cc1nc2sc(C(=O)c3ccccc3)c(N)c2c(C)c1C | – |
| – | – | – | > 10000 nM | – | – | – | – | – | > 10000 nM | – | Metabolite_Detected | Metabolite_Detected | – | – | – | – | – | Cc1cc(C)c2c(N)c(C(O)c3ccncc3)sc2n1 (configuration not stated) | – |
| 71% | 0.005 to 0.18 | – | 2240 nM | – | 0.005 to 0.18 | 64% | – | – | 589 nM | – | – | – | Metabolite_Detected | Metabolite_Detected | 0.83 to 6.95 | Active | Not Active | Cc1cc(C)c2c(N)c(C(=O)c3ccncc3)sc2n1 | 4 to 7 |
